Results: ChEMBL document CHEMBL1157559, “Synthesis and biological evaluation of novel pyrazolyl-2,4-thiazolidinediones as anti-inflammatory and neuroprotective agents” (Bioorg Med Chem, 2010)
pEC50, pIC50: −log10 of the molar value. Active and inactive are the calls of the source. No cut-off for these calls is given here.

Assays:
[1] = Acute toxicity in po dosed Swiss albino mouse after 24 hrs; type: organism-based; settings: in vivo, read-out: ALD50
Method in brief: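 Four groups of five Swiss albino mice (20–30 g), fasted 24 h beforehand, given compounds orally at graded doses of 0–300 mg/kg. Mortality recorded at each dose level after 24 h to estimate the acute lethal dose (ALD50).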

[2] = tested on: THP-1; assay: Cytotoxicity against LPS and IFN-gamma-stimulated human THP1 cells after 24 hrs; type: functional, cell-based; settings: THP-1, 24 h
Method in brief: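 THP-1 cells, 24-well, in DMEM-F12 with 5% FBS. Compound or DMSO added 15 min before LPS 0.5 µg/mL plus IFN-γ 150 U/mL. After 24 h, LDH release (fraction of Triton-lysed value, OD 490) and MTT were read. EC50 taken from curves of at least three independent experiments; the lower of the two assay values was reported.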

[3] = tested on: THP-1; assay: Inhibition of MCP1 release in human THP1 cells after 24 hrs by ELISA; type: functional, cell-based
Method in brief: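 THP-1 cells pretreated 15 min with compound, then stimulated with LPS 0.5 µg/mL plus IFN-γ 150 U/mL. After 24 h, MCP-1 (ng/mL) measured in cell-free medium by ELISA.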

[4] = tested on: Rattus norvegicus; assay: Antiinflammatory activity in po dosed Wistar albino rat acute inflammatory model assessed as inhibition of formalin-induced paw edema administered 1 hr before formalin challenge measured after 3 hrs by plethysmometer; type: functional
Method in brief: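 Rats dosed orally at 5, 10, 20, 40 and 50 mg/kg body weight. Edema volume inhibition measured 3 h after subplantar formalin (2%, 0.1 mL), and ED50 determined from these doses.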

[5] = tested on: Rattus norvegicus; assay: Antiinflammatory activity in Wistar albino rat acute inflammatory model assessed as inhibition of formalin-induced paw edema at 20 mg/kg, po administered 1 hr before formalin challenge measured after 2 hrs by plethysmometer relative to control; type: functional; design: scale not given: the % may be the effect or the level left
Method in brief: (§1)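 Male Wistar rats, 180–200 g, groups of five. Test compound 20 mg/kg po; 1 h later 0.1 mL 2% formalin injected subplantar into left hind paw under light ether anesthesia. Paw volume by water plethysmometer at 0 and 1, 2, 3, 4 h after formalin. % inhibition = (Vt−V0)control minus (Vt−V0)treated, divided by (Vt−V0)control ×100. Mean ± SEM, ANOVA with Student–Newman–Keuls.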

[6] = tested on: Rattus norvegicus; assay: Antiinflammatory activity in Wistar albino rat acute inflammatory model assessed as inhibition of formalin-induced paw edema at 20 mg/kg, po administered 1 hr before formalin challenge measured after 4 hrs by plethysmometer relative to control; type: functional; design: scale not given: the % may be the effect or the level left; method in brief: as §1
[7] = tested on: Rattus norvegicus; assay: Antiinflammatory activity in Wistar albino rat acute inflammatory model assessed as inhibition of formalin-induced paw edema at 20 mg/kg, po administered 1 hr before formalin challenge measured after 3 hrs by plethysmometer relative to control; type: functional; design: scale not given: the % may be the effect or the level left; method in brief: as §1
[8] = tested on: HL-60; assay: Inhibition of phagocyte respiratory burst in human HL60 cells after 6 to 7 days by luminol-induced chemiluminescence; type: functional, cell-based
Method in brief: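 HL-60 cells differentiated 6–7 days in DMEM-F12 with 10% FBS and 1.3% DMSO, washed into serum-free, phenol red-free medium, then held 30 min at 37 °C before compound or DMSO was added. Luminol injected, 7.5 min baseline recorded, then FMLP injected (final 1 µM; luminol 5 mM; DMSO 0.5%). Chemiluminescence recorded 30 min at 37 °C; read-out was area under the curve.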

[9] = tested on: Rattus norvegicus; assay: Antiinflammatory activity in Wistar albino rat sub-acute inflammatory model assessed as inhibition of turpentine oil-induced granuloma pouch exudate volume at 20 mg/kg, po 1 hr before turpentine oil challenge for 7 days assessed measured on day 8; type: functional
Method in brief: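 Male rats 120–150 g, five per group. Subcutaneous dorsal pouch made under ether with 2 mL air, then 0.5 mL turpentine oil injected. Compound 20 mg/kg po 1 h before turpentine, then daily for seven days. On day 8 exudate drawn by syringe under anesthesia and volume measured. % inhibition = (Vcontrol − Vtreated)/Vcontrol ×100.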

[10] = tested on: Rattus norvegicus; assay: Antiinflammatory activity in Wistar albino rat sub-acute inflammatory model assessed as inhibition of formalin-induced paw edema at 20 mg/kg, po administered daily for 7 days by plethysmometer relative to control; type: functional; settings: 168 h
Method in brief: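 Rats dosed orally at 20 mg/kg daily for 7 consecutive days. 0.1 mL 2% formalin given subplantar in left hind paw under light ether 1 h after the first oral dose, with a second injection on day 3. Paw edema weight (g) measured on day 8. % inhibition = (control − treated)/control ×100. Groups of five.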

[11] = tested on: Rattus norvegicus; assay: Antiinflammatory activity in Wistar albino rat acute inflammatory model assessed as inhibition of formalin-induced paw edema at 20 mg/kg, po administered 1 hr before formalin challenge measured after 1 hr by plethysmometer relative to control; type: functional; design: scale not given: the % may be the effect or the level left; method in brief: as §1
[12] = tested on: SH-SY5Y; assay: Antineurotoxicity in human SH-SY5Y cells assessed as inhibition human THP1 cell supernatant-induced cytotoxicity compound pretreated 24 to 48 hrs to THP1 cells measured after 72 hrs of supernatant addition; type: functional, cell-based
Method in brief: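 THP-1 cells in DMEM-F12 with 5% FBS, pretreated 15 min with compound or DMSO, then stimulated with LPS 0.5 µg/mL plus IFN-γ 150 U/mL for 24 or 48 h. Cell-free supernatant transferred to SH-SY5Y cells plated 24 h earlier. After 72 h, viability by LDH release and MTT. IC50 from curves of at least three independent experiments.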

[13] = tested on: Rattus norvegicus; assay: Gastrointestinal toxicity in Wistar albino rat assessed as ulceration at 100 mg/kg/day, po administered twice daily for 3 days; type: organism-based; design: route oral; settings: in vivo, 72 h
Method in brief: (§2)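 Male rats 180–200 g, groups of five, fasted 12 h with water available. Compounds given orally as two equal doses at 0 and 12 h, 100 mg/kg per day, for three successive days; vehicle control 1% gum acacia. Rats killed 6 h after last dose. Stomach opened along greater curvature, washed with cold saline and inspected under 3× lens for hyperemia, hemorrhage, erosions or ulcers.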

[14] = tested on: SH-SY5Y; assay: Neuroprotective activity in human SH-SY5Y cells assessed as inhibition of H2O2-induced cytotoxicity after 72 hrs by LDH assay; type: functional, cell-based
Method in brief: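 SH-SY5Y cells plated in DMEM-F12 with 5% FBS. After 24 h, medium replaced with medium containing H2O2 (500 µM in methods, 250 µM in figure legend), and compound added directly at that time. Cell death measured by LDH release 72 h later.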

[15] = target: T1, Prostaglandin G/H synthase 2 (Homo sapiens) (UniProt P35354); settings: at 10 µM
T1 sequence (whole entry): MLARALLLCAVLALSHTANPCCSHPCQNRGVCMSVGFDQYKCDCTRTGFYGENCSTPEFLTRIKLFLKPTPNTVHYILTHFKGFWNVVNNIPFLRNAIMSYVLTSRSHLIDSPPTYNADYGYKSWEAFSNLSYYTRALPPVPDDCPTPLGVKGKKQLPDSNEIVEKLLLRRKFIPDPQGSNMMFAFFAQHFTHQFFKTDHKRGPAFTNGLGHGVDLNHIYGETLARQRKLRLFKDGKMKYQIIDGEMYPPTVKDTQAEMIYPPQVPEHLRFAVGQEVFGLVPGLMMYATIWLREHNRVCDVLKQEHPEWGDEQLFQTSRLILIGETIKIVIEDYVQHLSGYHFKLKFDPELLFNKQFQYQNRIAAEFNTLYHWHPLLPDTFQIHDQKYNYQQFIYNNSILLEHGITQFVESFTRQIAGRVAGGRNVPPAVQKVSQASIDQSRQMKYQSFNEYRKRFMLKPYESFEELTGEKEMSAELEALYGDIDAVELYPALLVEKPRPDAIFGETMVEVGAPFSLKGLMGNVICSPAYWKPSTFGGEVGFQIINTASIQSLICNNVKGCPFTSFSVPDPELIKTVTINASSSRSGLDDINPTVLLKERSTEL

[16] = target: T2, Prostaglandin G/H synthase 1 (Ovis aries) (UniProt P05979); assay: Inhibition of ovine COX1 at 10 uM
T2 sequence (whole entry): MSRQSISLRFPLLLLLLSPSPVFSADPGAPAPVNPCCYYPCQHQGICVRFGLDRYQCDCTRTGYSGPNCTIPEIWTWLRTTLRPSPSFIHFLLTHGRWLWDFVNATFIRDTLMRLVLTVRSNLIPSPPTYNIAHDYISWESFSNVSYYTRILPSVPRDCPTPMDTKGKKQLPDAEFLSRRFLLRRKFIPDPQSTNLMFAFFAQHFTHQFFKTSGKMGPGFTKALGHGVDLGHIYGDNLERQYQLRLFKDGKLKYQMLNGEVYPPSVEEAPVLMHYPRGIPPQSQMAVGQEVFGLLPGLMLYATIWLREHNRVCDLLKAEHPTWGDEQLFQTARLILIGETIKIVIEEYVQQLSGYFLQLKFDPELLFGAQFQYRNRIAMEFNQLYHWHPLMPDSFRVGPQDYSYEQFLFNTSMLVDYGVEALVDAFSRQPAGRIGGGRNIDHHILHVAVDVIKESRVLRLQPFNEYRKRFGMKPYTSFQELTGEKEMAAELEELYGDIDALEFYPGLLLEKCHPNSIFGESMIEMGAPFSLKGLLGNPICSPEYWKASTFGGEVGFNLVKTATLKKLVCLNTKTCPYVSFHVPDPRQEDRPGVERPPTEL
Method in brief: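 Kit assay with ovine COX-1, run per manufacturer's protocol. Read-out was percent inhibition of prostaglandin production, with compound at 10 µM and three experiments.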

[17] = tested on: Rattus norvegicus; assay: Gastrointestinal toxicity in Wistar albino rat assessed as hyperemia at 100 mg/kg/day, po administered twice daily for 3 days; type: organism-based; design: route oral; settings: in vivo, 72 h; method in brief: as §2
[18] = tested on: SH-SY5Y; assay: Neuroprotective activity in human SH-SY5Y cells assessed as inhibition of LPS, IFN-gamma-stimulated THP1 cellular supernatant-induced cytotoxicity after 72 hrs by LDH assay; type: functional, cell-based
Method in brief: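 SH-SY5Y cells plated 24 h, then medium replaced with supernatant from THP-1 cells stimulated with LPS + IFN-γ for 48 h. Compound added directly to the SH-SY5Y cells at the time of transfer. Cell death measured by LDH release after 72 h; 4–6 independent experiments.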

Row | Structure (SMILES) | LD50 at 24 h [1] | pEC50 [2] | inhibition [3] | pIC50 [12] | also measured
1 | O=C1S/C(=C\c2cn(-c3ccccc3)nc2-c2ccccc2)C(=O)N1Cc1ccccc1 | > 300 mg/kg | < 4.00 | inactive |  | 
2 | CCCN1C(=O)S/C(=C\c2cn(-c3ccccc3)nc2-c2ccccc2)C1=O | > 300 mg/kg | < 4.00 | inactive |  | 
3 | O=C1NC(=O)/C(=C/c2cn(-c3ccccc3)nc2-c2ccc(Cl)cc2)S1 | > 300 mg/kg | < 4.00 | inactive |  | ED50 [4]: 13 mg/kg; Activity [5]: 50%; Activity [6]: 74%; Activity [7]: 74%; pIC50 [8]: 6.10; inhibition in vivo at 20 mg/kg [9]: 44%; inhibition in vivo at 20 mg/kg [10]: 42%; Activity [11]: 41%
4 | C=CCN1C(=O)S/C(=C\c2cn(-c3ccccc3)nc2-c2ccccc2)C1=O | > 300 mg/kg | < 4.00 | inactive | 4.30 | 
5 | O=C1NC(=O)/C(=C/c2cn(-c3ccccc3)nc2-c2ccccc2)S1 | > 300 mg/kg | 4.30 | inactive |  | ED50 [4]: 21.3 mg/kg; Activity [5]: 38%; Activity [6]: 43%; Activity [7]: 43%; pIC50 [8]: 5.10; inhibition in vivo at 20 mg/kg [9]: 53%; inhibition in vivo at 20 mg/kg [10]: 53%; Activity [11]: 35%
6 | O=C1S/C(=C\c2cn(-c3ccccc3)nc2-c2ccc(Cl)cc2)C(=O)N1Cc1ccc(Cl)cc1 | > 300 mg/kg | 5.40 | inactive |  | 
7 | O=C1S/C(=C\c2cn(-c3ccccc3)nc2-c2ccccc2)C(=O)N1Cc1cccc(Br)c1 | > 300 mg/kg | < 4.00 | inactive |  | 
8 | O=C1S/C(=C\c2cn(-c3ccccc3)nc2-c2ccc(Cl)cc2)C(=O)N1Cc1ccccc1 | > 300 mg/kg | 6.00 | inactive | 5.10 | 
9 | O=C1S/C(=C\c2cn(-c3ccccc3)nc2-c2ccccc2)C(=O)N1Cc1ccc(Cl)cc1 | > 300 mg/kg | 4.30 | inactive | 4.10 | 
10 | Cc1ccc(-c2cc(C(F)(F)F)nn2-c2ccc(S(N)(=O)=O)cc2)cc1 [CELECOXIB] |  | 4.30 | inactive | 5.30 | ED50 [4]: 14.3 mg/kg; Activity [5]: 50%; Activity [6]: 68%; Activity [7]: 60%; Activity [13]: 0%; inhibition in vivo at 20 mg/kg [9]: 54%; inhibition in vivo at 20 mg/kg [10]: 50%; Activity [11]: 41%
11 | C=CCN1C(=O)S/C(=C\c2cn(-c3ccccc3)nc2-c2ccc(Cl)cc2)C1=O | > 300 mg/kg | 3.92 | inactive | 5.00 | inhibition [14]: inactive; ED50 [4]: 15.4 mg/kg; Activity [5]: 63%; Activity [6]: 66%; inhibition [15]: 13.6%; inhibition [16]: 26.5%; Activity [7]: 72%; Activity [13]: 0%; inhibition in vivo at 20 mg/kg [9]: 50%; inhibition in vivo at 20 mg/kg [10]: 47%; Activity [17]: Non-toxic; Activity [11]: 53%; inhibition [18]: inactive
12 | O=C1S/C(=C\c2cn(-c3ccccc3)nc2-c2ccc(Cl)cc2)C(=O)N1Cc1cccc(Br)c1 | > 300 mg/kg | 5.30 | inactive | 5.10 | 
13 | CCCN1C(=O)S/C(=C\c2cn(-c3ccccc3)nc2-c2ccc(Cl)cc2)C1=O | > 300 mg/kg | < 4.00 | inactive |  | 
14 | COc1ccc2c(c1)c(CC(=O)O)c(C)n2C(=O)c1ccc(Cl)cc1 [INDOMETHACIN] |  |  |  |  | Activity [13]: 100%
